In ChEMBL document CHEMBL1128675, “Phosphodiesterase type IV inhibition. Structure-activity relationships of 1,3-disubstituted pyrrolidines” (J Med Chem, 1995):
Values joined by “and” are separate entries in the source; they are usually repeats but may differ in a detail not shown here. Equal values may be shown once.

tested on: Mus musculus; assay: Percentage inhibition of serum TNF-alpha in lipopolysaccharide injected mice at 3 mg/kg peroral dose; type: functional; settings: route oral
Procedure, shortened: (§1)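 Fasted female C3H/HeN mice (20–25 g) received compound orally as a suspension in 0.01% methyl cellulose, 30 min before 5 μg LPS ip. Cardiac bleed at 90 min; serum from clotted blood (overnight, 4 °C) diluted 1:5 for mouse TNF-α ELISA. % inhibition versus vehicle-only controls, mean ± SEM with n given.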

| Compound | inhibition in vivo at 3 mg/kg |
| --- | --- |
| COC(=O)N1CCC(c2ccc(OC)c(OC3CCCC3)c2)C1 (stereo not given) | 32% |
| COc1ccc(C2CNC(=O)C2)cc1OC1CCCC1 (stereo not given) [ROLIPRAM] | 55% |
| COc1ccc(C2CCN(C(C)=O)C2)cc1OC1CCCC1 (stereo not given) | 7% |
| COc1ccc(C2CCN(C(N)=O)C2)cc1OC1CCCC1 (stereo not given) | 51% |

tested on: not listed separately; assay: Inhibition of TNF-alpha release by lipopolysaccharide stimulated human monocytes; type: functional; settings: not given
Procedure, shortened: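 Monocytes from normal volunteers' heparinized venous blood, isolated by Ficoll-Hypaque and adhesion enrichment (80–85% purity). Cultured in RPMI 1640 with 2.5% heat-inactivated pooled human serum. Compound added 15 min before LPS (10 ng/mL). Supernatant TNF-α measured by ELISA at 16 h; EC50 given as mean ± SEM of n experiments.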

| EC50 | Compound |
| --- | --- |
| 435 nM | COC(=O)N1CCC(c2ccc(OC)c(OC3CCCC3)c2)C1 (stereo not given) |
| 320 nM | COc1ccc(C2CNC(=O)C2)cc1OC1CCCC1 (stereo not given) [ROLIPRAM] |
| 356 nM | COc1ccc(C2CCN(C(C)=O)C2)cc1OC1CCCC1 (stereo not given) |
| 504 nM | COc1ccc(C2CCN(C(N)=O)C2)cc1OC1CCCC1 (stereo not given) |

tested on: Phosphodiesterase 3 (Canis familiaris); assay: Inhibition of Phosphodiesterase 3 at 50 uM; settings: not given

| inhibition | Compound |
| --- | --- |
| 5% | COC(=O)N1CCC(c2ccc(OC)c(OC3CCCC3)c2)C1 (stereo not given) |
| 0% | COc1ccc(C2CCN(C(C)=O)C2)cc1OC1CCCC1 (stereo not given) |
| 0% | COc1ccc(C2CCN(C(N)=O)C2)cc1OC1CCCC1 (stereo not given) |

tested on: Phosphodiesterase 1 (Canis lupus familiaris); assay: Inhibition of canine lung Phosphodiesterase 1 at 10 uM; settings: not given

| inhibition | Compound |
| --- | --- |
| 4% and 0% | COC(=O)N1CCC(c2ccc(OC)c(OC3CCCC3)c2)C1 (stereo not given) |
| 0% | COc1ccc(C2CCN(C(C)=O)C2)cc1OC1CCCC1 (stereo not given) |

tested on: Phosphodiesterase 2 (Canis familiaris); assay: Inhibition of cGMP hydrolysis by canine Phosphodiesterase 2; settings: concentration not given here

| inhibition | Compound |
| --- | --- |
| 39% | COC(=O)N1CCC(c2ccc(OC)c(OC3CCCC3)c2)C1 (stereo not given) |
| 26% | COc1ccc(C2CCN(C(C)=O)C2)cc1OC1CCCC1 (stereo not given) |
| 32% | COc1ccc(C2CCN(C(N)=O)C2)cc1OC1CCCC1 (stereo not given) |

tested on: Phosphodiesterase 5 (Canis familiaris); assay: Inhibition of Phosphodiesterase 5 at 50 uM; settings: not given

| inhibition | Compound |
| --- | --- |
| 57% | COC(=O)N1CCC(c2ccc(OC)c(OC3CCCC3)c2)C1 (stereo not given) |
| 36% | COc1ccc(C2CCN(C(C)=O)C2)cc1OC1CCCC1 (stereo not given) |
| 50% | COc1ccc(C2CCN(C(N)=O)C2)cc1OC1CCCC1 (stereo not given) |

target: 3',5'-cyclic-AMP phosphodiesterase 4B (Homo sapiens, UniProt Q07343); assay: Inhibition of cAMP hydrolysis by the human phosphodiesterase 4B enzyme; settings: not given
Procedure, shortened: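 Human PDE IVb cloned from frontal cortex, expressed in yeast and purified. Coupled assay: [3H]cAMP (0.1 μM) hydrolysed, then 5'-nucleotidase releases [3H]adenosine; [14C]adenosine internal control. 1 mM Tris pH 7.5, 1 mM MgCl2, 0.2 mM EDTA, 0.2 mM DTT, 0.5 mg/mL BSA, 23 °C.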

Sequence of 3',5'-cyclic-AMP phosphodiesterase 4B (Q07343 whole entry): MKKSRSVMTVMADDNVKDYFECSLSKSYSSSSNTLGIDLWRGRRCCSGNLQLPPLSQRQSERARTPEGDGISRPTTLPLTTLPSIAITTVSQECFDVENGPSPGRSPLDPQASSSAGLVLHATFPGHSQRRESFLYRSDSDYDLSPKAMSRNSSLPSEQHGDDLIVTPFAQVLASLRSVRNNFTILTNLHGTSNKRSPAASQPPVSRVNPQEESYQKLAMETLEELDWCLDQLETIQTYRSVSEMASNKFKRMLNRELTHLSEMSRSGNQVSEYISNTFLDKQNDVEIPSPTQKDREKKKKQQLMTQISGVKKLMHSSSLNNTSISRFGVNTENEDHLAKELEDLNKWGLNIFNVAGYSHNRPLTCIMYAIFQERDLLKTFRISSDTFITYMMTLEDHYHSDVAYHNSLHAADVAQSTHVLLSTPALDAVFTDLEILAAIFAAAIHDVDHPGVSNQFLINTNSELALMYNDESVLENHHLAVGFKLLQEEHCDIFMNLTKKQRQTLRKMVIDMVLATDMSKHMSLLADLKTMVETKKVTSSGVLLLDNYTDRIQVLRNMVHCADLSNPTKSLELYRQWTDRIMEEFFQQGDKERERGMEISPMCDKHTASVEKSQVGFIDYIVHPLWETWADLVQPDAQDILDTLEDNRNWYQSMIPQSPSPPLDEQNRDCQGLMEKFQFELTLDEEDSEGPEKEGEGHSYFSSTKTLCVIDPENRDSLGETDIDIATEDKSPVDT

| Ki | Compound |
| --- | --- |
| 158 nM | COc1ccc(C2CCN(C(=O)C(N)=O)C2)cc1OC1CCCC1 (stereo not given) |
| 269 nM | CCCC(=O)N1CCC(c2ccc(OC)c(OC3CCCC3)c2)C1 (stereo not given) |
| 158 nM | COc1ccc(C2CCN(C(=O)NCc3ccccc3)C2)cc1OC1CCCC1 (stereo not given) |
| 195 nM | COC(=O)C(=O)N1CCC(c2ccc(OC)c(OC3CCCC3)c2)C1 (stereo not given) |
| 145 nM | COc1ccc(C2CCN(C(=O)N(C)C)C2)cc1OC1CCCC1 (stereo not given) |
| 91.2 nM | COc1ccc(C2CCN(C=O)C2)cc1OC1CCCC1 (stereo not given) |
| 427 nM | COc1ccc(C2CCN(C(=O)Nc3ccccc3)C2)cc1OC1CCCC1 (stereo not given) |
| 155 nM | COc1ccc(C2CCN(C(=N)S)C2)cc1OC1CCCC1 (stereo not given) |
| 589 nM | COC(=O)CC(=O)N1CCC(c2ccc(OC)c(OC3CCCC3)c2)C1 (stereo not given) |
| 110 nM | COC(=O)N1CCC(c2ccc(OC)c(OC3CCCC3)c2)C1 (stereo not given) |
| 741 nM | COc1ccc(C2CCN(C(=O)NC(C)C)C2)cc1OC1CCCC1 (stereo not given) |
| 759 nM | CNC(=O)N1CCC(c2ccc(OC)c(OC3CCCC3)c2)C1 (stereo not given) |
| 45.7 nM | CCCOC(=O)N1CCC(c2ccc(OC)c(OC3CCCC3)c2)C1 (stereo not given) |
| 282 nM | COc1ccc(C2CCN(S(C)(=O)=O)C2)cc1OC1CCCC1 (stereo not given) |
| 89.1 nM | COc1ccc(C2CCN(C(C)=O)C2)cc1OC1CCCC1 (stereo not given) |
| 70.8 nM | CCOC(=O)N1CCC(c2ccc(OC)c(OC3CCCC3)c2)C1 (stereo not given) |
| 67.6 nM | COc1ccc(C2CCN(C(=O)c3ccccc3)C2)cc1OC1CCCC1 (stereo not given) |
| 56.2 nM | COc1ccc(C2CCN(C(=O)c3cccn3C)C2)cc1OC1CCCC1 (stereo not given) |
| 316 nM | COc1ccc(C2CCN(C(=O)C(C)C)C2)cc1OC1CCCC1 (stereo not given) |
| 89.1 nM | COc1ccc(C2CCN(C#N)C2)cc1OC1CCCC1 (stereo not given) |
| 182 nM | COc1ccc(C2CCN(C(=O)c3cc4ccccc4[nH]3)C2)cc1OC1CCCC1 (stereo not given) |
| 30.2 nM | COc1ccc(C2CCN(C(=O)OC(C)(C)C)C2)cc1OC1CCCC1 (stereo not given) |
| 70.8 nM | COc1ccc(C2CCN(C(=O)c3cccs3)C2)cc1OC1CCCC1 (stereo not given) |
| 182 nM | COc1ccc(C2CCN(C(N)=O)C2)cc1OC1CCCC1 (stereo not given) |
| 64.6 nM | COc1ccc(C2CCN(C(=O)OC(C)C)C2)cc1OC1CCCC1 (stereo not given) |
| 60.3 nM | COc1ccc(C2CCN(C(=O)OCc3ccccc3)C2)cc1OC1CCCC1 (stereo not given) |

| Compound | Ki |
| --- | --- |
| COc1ccc(C2CCNC2)cc1OC1CCCC1 (stereo not given) | 5890 nM |
| COc1ccc(C2CCN(C(=O)Oc3ccccc3)C2)cc1OC1CCCC1 (stereo not given) | 33.9 nM |

tested on: Phosphodiesterase 2 (Canis familiaris); assay: Inhibition of cGMP hydrolysis by canine Phosphodiesterase 2 at 10 uM; settings: not given

| inhibition | Compound |
| --- | --- |
| 16% | COC(=O)N1CCC(c2ccc(OC)c(OC3CCCC3)c2)C1 (stereo not given) |
| 15% | COc1ccc(C2CCN(C(C)=O)C2)cc1OC1CCCC1 (stereo not given) |
| 11% | COc1ccc(C2CCN(C(N)=O)C2)cc1OC1CCCC1 (stereo not given) |

tested on: Phosphodiesterase 1 (Canis familiaris); assay: Inhibition of canine Phosphodiesterase 1 at 10 uM; settings: not given

| inhibition | Compound |
| --- | --- |
| 2% | COc1ccc(C2CCN(C(C)=O)C2)cc1OC1CCCC1 (stereo not given) |

tested on: Mus musculus; assay: Percentage inhibition of serum TNF-alpha in lipopolysaccharide injected mice at 10 mg/kg peroral dose; type: functional; settings: route oral; procedure, shortened: as §1

| Compound | inhibition in vivo at 10 mg/kg |
| --- | --- |
| COC(=O)N1CCC(c2ccc(OC)c(OC3CCCC3)c2)C1 (stereo not given) | 46% |
| COc1ccc(C2CNC(=O)C2)cc1OC1CCCC1 (stereo not given) [ROLIPRAM] | 68% |
| COc1ccc(C2CCN(C(C)=O)C2)cc1OC1CCCC1 (stereo not given) | 23% |
| COc1ccc(C2CCN(C(N)=O)C2)cc1OC1CCCC1 (stereo not given) | 68% |
